Source: PubChem BioAssay (several laboratories)
In the library only some 4.7% were active in any assay of this set; here they are far more common.
697 NFkB inh – lowers PMA/ionomycin-induced NF-kB signal in 697 B cells. 697 B-cell NF-kB luciferase reporter, 16 h. inhibition, % at 4 µM. hit rate 0.33% among 330,000. AID 435022; in the data active = inhibition above about 35%
VIM-2 inhibitor – blocks Pseudomonas aeruginosa VIM-2 metallo-beta-lactamase | purified VIM-2, nitrocefin hydrolysis, epi-absorbance fluorescence | inhibition, % at 5.6 µM | hit rate 0.89% among 290,000 | AID 1527;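 active = inhibition above the mean of all tested compounds plus 3 SD, cutoff set per screening run, cut at about 7.5% in these data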;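 note: red hydrolysis product quenches plate fluorescence so inhibitors raise well fluorescence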
Jurkat NFkB inh – inhibitors of the PMA/ionomycin-induced NF-kB reporter in Jurkat cells | AID 435003 | PMA/ionomycin-induced NF-kB luciferase reporter, luminescence | inhibition, % at 4 µM | hit rate 0.53% among 330,000; in the data active = inhibition above about 50%
Mdm2 MdmX PPI – human Mdm2/MdmX binding inhibition; AID 485346; hit rate 3% among 330,000; O15151+Q00987; SaOS-2 split-luciferase Mdm2/MdmX complementation, luminescence; inhibition, % at 8 µM;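 active = inhibition of at least 50% at 8 µM in the primary screen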
Target sequence (O15151 whole entry, looked up): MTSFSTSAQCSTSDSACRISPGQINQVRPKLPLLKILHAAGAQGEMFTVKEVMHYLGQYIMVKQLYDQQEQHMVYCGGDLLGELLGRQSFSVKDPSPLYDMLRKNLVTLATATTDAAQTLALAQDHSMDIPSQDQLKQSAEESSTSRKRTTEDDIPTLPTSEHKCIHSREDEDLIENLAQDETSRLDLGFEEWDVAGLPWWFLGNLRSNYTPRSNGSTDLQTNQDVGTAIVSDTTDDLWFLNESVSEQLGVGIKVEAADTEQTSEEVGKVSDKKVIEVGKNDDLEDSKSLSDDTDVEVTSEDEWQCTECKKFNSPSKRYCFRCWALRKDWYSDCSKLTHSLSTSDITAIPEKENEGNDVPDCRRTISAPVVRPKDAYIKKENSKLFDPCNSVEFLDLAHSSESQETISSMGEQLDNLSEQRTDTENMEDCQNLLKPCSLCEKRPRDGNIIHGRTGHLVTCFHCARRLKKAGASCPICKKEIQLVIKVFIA
Target sequence (Q00987 whole entry, looked up): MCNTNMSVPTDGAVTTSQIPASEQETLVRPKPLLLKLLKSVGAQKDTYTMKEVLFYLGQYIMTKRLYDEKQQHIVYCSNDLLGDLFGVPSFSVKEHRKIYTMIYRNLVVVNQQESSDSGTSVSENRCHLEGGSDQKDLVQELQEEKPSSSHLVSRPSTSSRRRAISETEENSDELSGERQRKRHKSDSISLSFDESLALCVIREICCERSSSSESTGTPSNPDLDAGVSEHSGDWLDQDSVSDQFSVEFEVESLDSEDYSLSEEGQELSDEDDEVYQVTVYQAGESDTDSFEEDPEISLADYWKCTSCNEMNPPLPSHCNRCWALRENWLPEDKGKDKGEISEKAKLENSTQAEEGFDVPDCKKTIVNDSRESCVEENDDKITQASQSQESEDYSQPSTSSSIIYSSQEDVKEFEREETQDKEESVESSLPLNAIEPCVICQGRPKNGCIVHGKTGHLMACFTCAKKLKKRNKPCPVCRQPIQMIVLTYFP
IMP-1 inh – inhibitors of Pseudomonas aeruginosa IMP-1 metallo-beta-lactamase. hit rate 0.45% among 290,000. purified IMP-1, nitrocefin hydrolysis, epi-absorbance fluorescence. inhibition, % at 5.6 µM;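 active = inhibition above the mean plus 3 SD of all compounds in the same screening run, cut at about 4.5% in these data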
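Assay system: purified IMP-1; Quantity: IMP-1 0.2 nM before substrate addition; Medium: HEPES buffer pH 7.1 with ZnSO4 and Brij 35; Incubation: 15 min enzyme–compound preincubation, then 25 min nitrocefin reaction, 25 °C; Signal: fluorescence quenching readout, ex 480/em 530 nm; Controls: DMSO with and without IMP-1; Repeats: singlicate testing.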
aSyn 5UTR inh – 5' untranslated region of α-synuclein, MLPCN primary screen; AID 1813; alpha-synuclein 5'UTR reporter, inhibitor activity; inhibition, % (tested at 7.5 µM); hit rate 0.82% among 300,000; in the data active = inhibition above about 60%; inconclusive = no clear call, values can overlap the other calls;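 note: H4 neuroglioblastoma cells stably carrying SNCA 5'UTR luciferase fusion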
A number is an active result; . = inactive; ? = inconclusive; / = not tested or not shown.

SMILES | 697 NFkB inh | VIM-2 inhibitor | Jurkat NFkB inh | Mdm2 MdmX PPI | IMP-1 inh | aSyn 5UTR inh
CC(C)Oc1cccc(C(=O)Nc2ccc(N3CCN(C)CC3)cc2)c1 | . | 12.0 | . | . | . | .
Cc1noc(C)c1COC(=O)c1cccc(S(=O)(=O)N2CCOCC2)c1 | . | / | . | . | / | .
Cc1cccc2cc(C#N)c(SCC#N)nc12 | . | . | . | . | . | 85
O=[N+]([O-])c1ccc(Sc2cccc[n+]2[O-])c2nonc12 | / | . | / | / | . | 85
CC(C)CCC(C)NC(=O)CN1C(=O)NC(C)(c2ccc3ccccc3c2)C1=O (stereo unspecified) | . | . | . | . | . | .
Cc1nnc2n(-c3ccccc3)c(=O)c3c4c(sc3n12)COC(C)(C)C4 | . | . | . | . | . | .
O=C(NCCCN1CCOCC1)c1cc2c([nH]c3ccccc32)c(-c2cccc(Br)c2)n1 | . | 12 | . | . | . | .
Cc1cc(-c2nn(C)c(=O)c3ccccc23)cc(C)c1O | . | 9.2 | . | . | . | .
CCCc1cc(=O)[nH]c(SCC(=O)N2c3ccccc3NC(=O)C2(C)C)n1 | . | / | . | . | / | /
CCOC(=O)C1=C(C)Nc2sc(C(=O)c3ccc(OC)cc3)c(N)c2C1c1ccc(C(=O)OC)cc1 (stereo unspecified) | . | 10.6 | . | . | . | .
CCc1ccc(C(O)(c2ccccc2OC)C(CN2CCOCC2)c2ccccc2)cc1 (stereo unspecified) | . | . | . | . | . | .
COCCCNC(=O)c1c(N)n(/N=C/c2ccccn2)c2nc3ccccc3nc12 | . | . | . | . | . | .
O=C(c1ccc(-c2nc3ccccc3s2)s1)N1CCOCC1 | . | . | . | . | . | 100
C=CCN=C(NC#N)SCC(=O)NC(C)(C)C | . | . | . | . | 5.4 | .
O=C(OCc1ccc(F)cc1)c1cc(=O)c2ccccc2o1 | . | . | . | . | . | .
C[C@@H]1CC[C@]2(C(=O)O[C@@H]3O[C@H](CO)[C@@H](O)[C@H](O)[C@H]3O)CC[C@]3(C)C(=CCC4[C@@]5(C)CC[C@H](O[C@@H]6OC[C@H](O)[C@H](O[C@@H]7O[C@H](CO)[C@@H](O)[C@H](O)[C@H]7O)[C@H]6O)C(C)(C)C5CC[C@]43C)C2[C@]1(C)O (stereo partly specified) | . | / | . | . | / | /
CCOC(=O)c1c(O)cc(C)cc1Nc1ccccc1 | . | . | . | . | . | .
CCC(=O)c1ccc(OCC(O)CNC(C)c2ccccc2)cc1 (stereo unspecified) | . | . | . | . | . | .
CCc1ccc2c(c1)Sc1ccccc1CC2N1CCN(C)CC1 (stereo unspecified) | . | / | . | . | / | .
Cc1ccc(C(=O)Nc2ccc3c(c2)OCCO3)cc1 | . | . | . | . | . | 89.0
Oc1c(N=NC(=S)Nc2ccccc2F)c2ccccc2n1Cc1ccccc1 | . | . | . | . | . | 72
C[C@H](CO)N1C[C@H](C)[C@@H](CN(C)S(=O)(=O)c2cn(C)cn2)Oc2ccc(NS(=O)(=O)c3ccccc3)cc2C1=O | . | / | . | . | / | /
COc1nc(-c2ccccc2Cl)ccc1C#N | . | . | . | . | . | .
O=C(Nc1nc(=O)c2ccccc2s1)c1ccccc1 | . | 11 | . | . | . | .
Cn1c(=O)n(C)c2cc(S(=O)(=O)N3CCOCC3)ccc21 | . | . | . | . | . | .
SMILES | 697 NFkB inh | VIM-2 inhibitor | Jurkat NFkB inh | Mdm2 MdmX PPI | IMP-1 inh | aSyn 5UTR inh
COC(=O)c1cccc(NC(=O)c2onc3c2CCCC3)c1 | . | . | . | . | . | 79
CCC1CSC(Nc2ccc(C(=O)/C=C/c3ccc(OC)c(OC)c3)cc2)=N1 (stereo unspecified) | . | . | . | . | . | .
CCCSCCCNC(=O)Cn1nc(CC)n2c(cc3c(OC)cccc32)c1=O | . | . | . | . | 9.1 | .
CCCn1c(Oc2ccccc2)nc2c1c(=O)n(C)c(=O)n2C | . | . | . | . | . | .
Oc1cccc(C(O)CNCc2ccc(OCc3ccc(Cl)cc3Cl)cc2)c1 (stereo unspecified) | . | . | . | . | . | .
COc1ccc(/C=N/NC(=O)c2cccnc2)cc1CN1CCc2ccccc2C1 | . | . | . | . | . | .
COCCNC(=O)C(c1cccs1)N(Cc1cccs1)C(=O)Cn1nnc2ccccc21 (stereo unspecified) | . | . | . | . | 4.6 | .
O=C(CCl)Nc1ccc(N=Nc2ccccc2)cc1 | / | . | / | / | . | .
CCOc1ccc(C(=O)Nc2nnc(SCC(=O)NCC3CCCO3)s2)cc1 (stereo unspecified) | . | . | . | . | . | 76
CCOC(=O)c1cc2c(=O)n3ccccc3nc2n(C(C)C)c1=NC(=O)c1c(-c2c(F)cccc2Cl)noc1C | . | . | . | . | . | .
Cn1c(N)nc2nc(CCc3ccccc3)c(=O)[nH]c2c1=O | . | . | . | . | 5.2 | .
Brc1ccccc1C1=Nn2c(nnc2-c2ccco2)SC1 | . | 8.0 | . | . | . | .
c1cn2cc(CSC3CCCCC3)nc2s1 | . | 9.1 | . | . | . | .
Cc1ccc(C)c(NC(=O)CN2C(=O)NC(CCc3ccccc3)C2=O)c1 (stereo unspecified) | . | / | . | . | / | /
COc1ccc(-c2nnc(NC(=O)c3ccc(S(=O)(=O)N4CCc5ccccc5C4)cc3)o2)cc1 | . | . | . | . | . | 73.2
N#C/C=C1/NC(=O)c2ccccc2S1 | . | 9.1 | . | . | . | .
O=C(Nc1ccc2oc(=O)ccc2c1)c1ccc(-c2cccc([N+](=O)[O-])c2)o1 | . | . | . | . | . | 91.5
COc1cc(CN(C)Cc2cc(=O)oc3cc(C)c(Cl)cc23)ccc1OC(F)F | . | . | . | . | . | .
Cc1ccc(N2CC(C)Cn3c2nc2c3c(=O)[nH]c(=O)n2C)cc1 (stereo unspecified) | . | . | . | . | . | .
COc1ccc(/C=N/NC(=O)c2nn(C)cc2Br)cc1CSCc1ccco1 | . | . | . | . | 18 | .
C=CCc1c(C)nc(SC)nc1Nc1ccc(C(C)=O)cc1 | . | 8.1 | . | . | . | .
CCOc1ccc(CCNC(=O)C2CC(C)=CCC2C(=O)O)cc1OCC (stereo unspecified) | . | . | . | . | 37.6 | .
CCOc1ccc(-n2nc3c(-n4ncc(C#N)c4N)nnc(C)c3c2C)cc1 | / | . | / | / | . | /
Cc1ccccc1OCC(O)Cn1c(=N)n(CCN2CCOCC2)c2ccccc21 (stereo unspecified) | . | . | . | . | . | .
O=C(OCN1C(=O)c2ccccc2C1=O)c1ccc(Cl)nc1 | . | . | . | . | . | .
O=C(NCCCN1CCN(c2cccc(Cl)c2)CC1)C1CCC(=O)N1Cc1ccccc1Cl (stereo unspecified) | / | . | / | / | 6.5 | .
COc1cc2c(cc1/C=C/C(=O)O)OC(C)C2 (stereo unspecified) | . | . | . | . | 9.2 | .
CCOC(=O)c1ccc(NC(=S)N(CCN2CCCCCC2)Cc2cccs2)cc1 | . | . | . | . | . | .
COc1ccc(C(=O)Nc2cc(OC)ccc2OC)cc1 | . | . | . | . | . | .
